Experimental data taken from paper PMC2886165 (Biochimica et biophysica acta, 2010).
Values joined by “and” are separate entries in the source; they are usually repeats but may differ in a detail not shown here. Identical values can stand only once. Like-named read-outs stand apart in the source and are kept apart here.

Tests used:
RORγ LBD = molecular target: T1, RORγ LBD (Homo sapiens, UniProt P51449); assay type: binding
T1 sequence (P51449 269-508 limits assumed): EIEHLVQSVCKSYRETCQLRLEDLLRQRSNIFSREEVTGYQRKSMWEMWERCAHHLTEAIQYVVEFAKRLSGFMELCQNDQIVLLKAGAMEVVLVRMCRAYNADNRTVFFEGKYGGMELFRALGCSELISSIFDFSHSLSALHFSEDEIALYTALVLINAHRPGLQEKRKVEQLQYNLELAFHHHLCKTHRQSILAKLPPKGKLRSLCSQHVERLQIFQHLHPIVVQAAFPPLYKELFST

Gal4-RORα LBD [1] = molecular target: T2, Gal4-RORα LBD (Homo sapiens, UniProt P35398); assay: Gal4-RORα LBD cotransfection luciferase assay in HEK293 cells; assay type: cell-based; details: for effect on constitutive activity: single dose of 10 μM
T2 sequence (P35398 272-510 limits assumed): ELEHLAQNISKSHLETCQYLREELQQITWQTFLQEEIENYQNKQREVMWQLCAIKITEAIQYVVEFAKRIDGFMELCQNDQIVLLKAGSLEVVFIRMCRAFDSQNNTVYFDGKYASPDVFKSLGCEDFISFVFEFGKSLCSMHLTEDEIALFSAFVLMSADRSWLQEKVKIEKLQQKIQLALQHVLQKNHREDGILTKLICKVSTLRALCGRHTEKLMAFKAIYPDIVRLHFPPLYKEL
Summary of the method: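 Gal4-RORα LBD plasmid transfected into HEK293 cells with Lipofectamine 2000; cells plated 15 × 10^3/well 24 h earlier. […] Dual luciferase read after 24 h; four wells per point, ≥3 repeats. IC50 derived by non-linear regression; dose responses analysed by one-way ANOVA.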

Gal4-RORγ LBD [2] = molecular target: T3, Gal4-RORγ LBD (Homo sapiens, UniProt P51449); assay: Gal4-RORγ LBD cotransfection luciferase assay in HEK293 cells; assay type: cell-based; details: for effect on constitutive activity: single dose of 10 μM
T3 sequence (P51449 269-508 limits assumed): T1 sequence (P51449 269-508 limits assumed)

Gal4-RORγ LBD [3] = molecular target: T3, Gal4-RORγ LBD; details: previous study; cited from earlier work
Gal4-RORα LBD [4] = molecular target: T2, Gal4-RORα LBD; details: previous study; cited from earlier work
[5] = molecular target: T4, RORα / SRC-2 on BMAL1 promoter (Homo sapiens, UniProt P35398); assay type: cell-based; details: 10 μM, 24 hours, HepG2
T4 sequence (P35398 1-523): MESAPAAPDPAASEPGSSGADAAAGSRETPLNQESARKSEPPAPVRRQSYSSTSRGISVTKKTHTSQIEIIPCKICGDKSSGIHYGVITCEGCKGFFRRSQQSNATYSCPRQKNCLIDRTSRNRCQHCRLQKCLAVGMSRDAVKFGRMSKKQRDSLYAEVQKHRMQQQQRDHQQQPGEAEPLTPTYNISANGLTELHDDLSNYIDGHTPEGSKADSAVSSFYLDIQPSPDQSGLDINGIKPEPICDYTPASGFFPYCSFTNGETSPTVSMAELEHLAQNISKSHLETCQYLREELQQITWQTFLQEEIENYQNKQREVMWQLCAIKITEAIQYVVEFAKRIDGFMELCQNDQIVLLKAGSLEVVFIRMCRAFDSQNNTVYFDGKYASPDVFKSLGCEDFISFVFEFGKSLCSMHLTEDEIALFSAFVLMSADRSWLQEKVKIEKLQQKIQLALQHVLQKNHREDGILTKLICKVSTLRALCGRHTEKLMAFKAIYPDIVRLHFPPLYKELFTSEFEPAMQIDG
Summary of the method: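 HepG2 cells (MEM, 10% FBS, 37 °C, 5% CO2) infected with RORα adenovirus for 24 h, then given vehicle or 10 μM test compound for a further 24 h. First IP with anti-FLAG; re-IP with anti-SRC2, anti-RNA Pol II (positive control) or IgG (negative control). Bmal1 promoter amplified by PCR; band intensity averaged over three experiments.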

RORα LBD = molecular target: T5, RORα LBD (Homo sapiens, UniProt P35398); assay type: binding; details: competition with 3 nM [3H]-25-hydroxycholesterol, Cheng-Prusoff
T5 sequence (P35398 272-510 limits assumed): T2 sequence (P35398 272-510 limits assumed)

full-length RORγ = molecular target: T6, full-length RORγ (Homo sapiens, UniProt P51449); assay type: cell-based; details: 10 μM, HEK293
T6 sequence (P51449 1-518): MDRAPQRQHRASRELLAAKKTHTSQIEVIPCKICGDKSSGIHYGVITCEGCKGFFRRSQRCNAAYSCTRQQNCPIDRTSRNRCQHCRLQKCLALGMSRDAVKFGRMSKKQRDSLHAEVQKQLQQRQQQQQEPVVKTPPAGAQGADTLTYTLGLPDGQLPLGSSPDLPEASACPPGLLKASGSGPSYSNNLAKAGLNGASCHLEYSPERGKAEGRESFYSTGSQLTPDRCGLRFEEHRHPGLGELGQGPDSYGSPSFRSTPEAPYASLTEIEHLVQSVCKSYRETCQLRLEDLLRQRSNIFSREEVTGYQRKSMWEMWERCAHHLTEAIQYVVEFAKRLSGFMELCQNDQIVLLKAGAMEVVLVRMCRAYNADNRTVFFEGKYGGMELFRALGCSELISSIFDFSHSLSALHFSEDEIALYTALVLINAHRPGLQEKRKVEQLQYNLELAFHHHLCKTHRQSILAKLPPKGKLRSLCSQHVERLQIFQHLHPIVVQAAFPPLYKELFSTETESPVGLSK
Summary of the method: (§1)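 HEK293 cells (DMEM, 10% FBS, 37 °C, 5% CO2) plated at 15 × 10^3 cells/well 24 h before transfection. Lipofectamine 2000 cotransfection of full-length receptor expression vector plus Bmal1 promoter-luciferase reporter. Vehicle or 10 μM test compound added 16 h post-transfection; dual luciferase read 24 h later. Mean ± S.E. of four wells, repeated at least three times; paired t test.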

RORα = molecular target: T7, RORα (Homo sapiens, UniProt P35398); assay: RORα cotransfection assay, G6Pase promoter luciferase reporter; assay type: cell-based; details: 10 μM, HepG2 (Figure 3C legend)
T7 sequence (P35398 1-523): T4 sequence (P35398 1-523)

[6] = test system: RORα target genes (BMAL1, REV-ERBα); assay: Quantitative PCR of RORα target genes in HepG2 cells; assay type: cell-based, human; details: 10 μM
Summary of the method: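 HepG2 cells treated with 10 μM test compound, with RORα-targeting siRNA or scrambled control siRNA. Total RNA extracted, reverse-transcribed and quantified by real-time PCR using human BMAL1 and REV-ERBα primers.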

full-length RORα = molecular target: T8, full-length RORα (Homo sapiens, UniProt P35398); assay type: cell-based; details: 10 μM, HEK293
T8 sequence (P35398 1-523): T4 sequence (P35398 1-523)
Summary of the method: as §1

LXRs = details: cited from earlier work

With C[C@H](CC[C@@H]1OC1(C)C)[C@H]1CC[C@H]2[C@@H]3CC=C4C[C@@H](O)CC[C@]4(C)[C@H]3CC[C@]12C [24,25-epoC, 24(S),25 epoxycholesterol] the Ki (RORγ LBD) was 20 nM, the “effect on constitutive activity” value (Gal4-RORα LBD [1]) was “without having any significant effect” and the IC50 (Gal4-RORγ LBD [2]) was 280 nM. For the same molecule, the “effect on constitutive activity” value (Gal4-RORγ LBD [2]; HEK293) was “suppresses the activity”.

For CC(C)CC[C@@H](O)[C@@H](C)[C@H]1CC[C@H]2[C@@H]3CC=C4C[C@@H](O)CC[C@]4(C)[C@H]3CC[C@]12C [22-OHC], the “effect on activity of RORγ” value (Gal4-RORγ LBD [3]) is listed as “unable to affect the activity” and the “effect on activity of RORα” value (Gal4-RORα LBD [4]) is listed as “unable to affect the activity”.

For C[C@H](CCCC(C)(C)O)[C@H]1CC[C@H]2[C@@H]3CC=C4C[C@@H](O)CC[C@]4(C)[C@H]3CC[C@]12C [25-OHC, 25-hydroxycholesterol], the “effect on activity of RORα” value (Gal4-RORα LBD [4]) is given as “unable to affect the activity”.

For C[C@@H](CO)CCC[C@@H](C)[C@H]1CC[C@H]2[C@@H]3CC=C4C[C@@H](O)CC[C@]4(C)[C@H]3CC[C@]12C [27-OHC], the “effect on activity of RORγ” value (Gal4-RORγ LBD [3]) is listed as “unable to affect the activity” and the “effect on activity of RORα” value (Gal4-RORα LBD [4]) is listed as “unable to affect the activity”.

For CC(C)[C@@H](O)CC[C@@H](C)[C@H]1CC[C@H]2[C@@H]3CC=C4C[C@@H](O)CC[C@]4(C)[C@H]3CC[C@]12C [24S-OHC, 24S-hydroxycholesterol], the Ki (RORγ LBD; competition with 3 nM [3H]-25-hydroxycholesterol, Cheng-Prusoff) was ~25 nM and 25 nM, the “reduction of transcriptional activity” value (Gal4-RORα LBD [1]; 10 μM) was 30 to 40% and the Maximal suppression (Gal4-RORα LBD [1]; dose-response) was about 30%. For the same molecule, the IC50 (Gal4-RORα LBD [1]; read-out: IC50 (suppression of transcriptional activity), dose-response) was 620 nM, the “reduction of SRC-2 recruited versus DMSO control” value [5] was about 50% and the Ki (RORα LBD) was 27 nM. For the same molecule, the “suppression of Bmal1 driven reporter gene expression” value (full-length RORγ) was 20-40%, the “reduction of transcriptional activity” value (Gal4-RORγ LBD [2]; 10 μM, HEK293) was 30 to 40% and the Maximal suppression (Gal4-RORγ LBD [2]; dose-response, HEK293) was about 30%. For the same molecule, the IC50 (Gal4-RORγ LBD [2]; read-out: IC50 (suppression of transcriptional activity), dose-response, HEK293) was 1300 nM, the “suppression of G6Pase promoter reporter expression” value (RORα) was “approximately 30%” and the “decrease of BMAL1 mRNA expression” value [6] was 38%. The “decrease of REV-ERBα mRNA expression” value [6] was 33% and the “suppression of Bmal1 driven reporter gene expression” value (full-length RORα) was 20-40%.

In the case of CC(C)[C@H](O)CC[C@@H](C)[C@H]1CC[C@H]2[C@@H]3CC=C4C[C@@H](O)CC[C@]4(C)[C@H]3CC[C@]12C [24R-OHC, 24R-hydroxycholesterol], the Ki (RORγ LBD) is reported as 102 nM, the “effect on constitutive activity” value (Gal4-RORα LBD [1]) is reported as “no effect” and the IC50 (Gal4-RORγ LBD [2]) is reported as 90 nM. For the same molecule, the “effect on constitutive activity” value (Gal4-RORγ LBD [2]; HEK293) was “significant decrease in the constitutive activity”.

For CC(C)CCC[C@@H](C)[C@H]1CC[C@H]2[C@@H]3C(=O)C=C4C[C@@H](O)CC[C@]4(C)[C@H]3CC[C@]12C [7-ketocholesterol], the “affinity for the LXRs” value (LXRs) is listed as “no affinity”.

In the case of CC(C)CCC[C@@H](C)[C@H]1CC[C@H]2[C@@H]3[C@H](O)C=C4C[C@@H](O)CC[C@]4(C)[C@H]3CC[C@]12C [7α-OHC], the “affinity for the LXRs” value (LXRs) is given as “no affinity”.
